Assay results reported in ChEMBL document CHEMBL1142507, “Novel potent and selective Ca2+ release-activated Ca2+ (CRAC) channel inhibitors. Part 3: synthesis and CRAC channel inhibitory activity of 4'-[(trifluoromethyl)pyrazol-1-yl]carboxanilides” (Bioorg Med Chem, 2008).

Tests used:
Jurkat [1] = test: Inhibition of PHA-induced IL2 production in human Jurkat T lymphocytes; format: functional, cell-based
Outline: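 Jurkat T cells (5 × 10⁶ cells/ml) stimulated with PHA (20 µg/ml) for 20 h. IL-2 in the supernatant quantified by human IL-2 ELISA.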

PC-12 = test: Inhibition of VOC channel-mediated calcium influx in […] PC12-h5 cells at 10 uM; format: cell-based; conditions: Rattus norvegicus
Outline: (§1)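 PC12-h5 cells (1 × 10⁶ cells/ml) loaded with 1 µM Fura-2/AM for 45 min at room temperature in HEPES buffer pH 7.4, then washed. Depolarized with 50 mM KCl for 20 min. Intracellular Ca²⁺ measured at the 20 min endpoint from the 340/380 nm excitation ratio (500 nm emission), with compound autofluorescence subtracted.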

Mus musculus [2] = test: Inhibition of trinitrochlorobenzene-induced contact hypersensitivity in 1 hr before pretreated CD1 mouse assessed as ear swelling at 30 mg/kg, po; format: functional
Outline: (§2)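 Mice challenged with TNCB on both sides of the ear pinna. Compound given orally 1 h before TNCB exposure, with 0.5% MC vehicle given orally to control animals. Ear thickness measured by dial gauge 24 h after challenge and swelling calculated from the pre-exposure value.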

[3] = Inhibition of CRAC channel-mediated calcium influx in human Jurkat cells; format: cell-based
Outline: (§3)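 Jurkat cells (2 × 10⁶ cells/ml) loaded with 1 µM Fura-2/AM for 45 min at room temperature in HEPES buffer pH 7.4 (NaCl 137, KCl 5.8, MgCl₂ 1, CaCl₂ 2.5, glucose 5, HEPES 10 mM), then washed. Thapsigargin-induced Ca²⁺ influx read by 340/380 nm excitation, 500 nm emission, with cell-free compound fluorescence subtracted. IC50 taken from percent inhibition.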

Jurkat [4] = test: Selectivity ratio of IC50 for VOC channel in […] PC12-h5 cells over IC50 for CRAC channel in human Jurkat cells
[5] = Inhibition of VOC channel-mediated calcium influx in […] PC12-h5 cells; format: cell-based; conditions: Rattus norvegicus, PC-12; outline: as §1
Jurkat [6] = test: Inhibition of CRAC channel-mediated calcium influx in human Jurkat cells at 10 uM; format: cell-based; outline: as §3
Rattus norvegicus = test: Inhibition of ovalbumin-induced airway eosinophilia in BN rat po dosed 1 hr before antigen challenge assessed as number of eosinophils in bronchoalveolar levage fluid after 24 hrs; format: functional; conditions: Lung
Outline: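 Sensitized rats were challenged 3 weeks later with aerosolized 1% (w/v) ovalbumin for 15 min. Compound given orally 1 h before exposure. BAL performed 24 h after challenge. Total white cells counted with a blood cell counter. Eosinophils identified morphologically on smears and eosinophil number per animal calculated. ED50 derived.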

Mus musculus [7] = test: Inhibition of trinitrochlorobenzene-induced contact hypersensitivity in 1 hr before orally pretreated CD1 mouse assessed as ear swelling; format: functional; conditions: CD1, po; outline: as §2

Compound	IC50 (Jurkat [1]) [nM]	IC50 [3] [nM]	IC50 [5] [nM]	inhibition (PC-12) [%]	inhibition in vivo at 30 mg/kg (Mus musculus [2]) [%]	Ratio IC50 (Jurkat [4])	inhibition (Jurkat [6]) [%]	ED50 (Rattus norvegicus) [mg/kg]	ED50 (Mus musculus [7]) [mg/kg]
O=C(Nc1ccc(-n2nc(C(F)(F)F)cc2C(F)(F)F)cc1)c1cncc(F)c1	18	77	–	27	44	> 130	–	–	–
O=C(Nc1ccc(-n2nc(C(F)(F)F)cc2C(F)(F)F)cc1)c1cnccc1O	–	–	–	–	–	–	21	–	–
O=C(Nc1ccc(-n2nc(C(F)(F)F)cc2C(F)(F)F)cc1)c1cncc(Br)c1	24	150	–	29	17	> 67	–	–	–
O=C(Nc1ccc(-n2nc(C(F)(F)F)cc2C(F)(F)F)cc1)c1ccncc1	16	240	10000	–	25	42	–	–	–
O=C(Nc1ccc(-n2nc(C(F)(F)F)cc2C(F)(F)F)cc1)c1c[nH]cn1	–	–	–	–	–	–	29	–	–
Nc1ccncc1C(=O)Nc1ccc(-n2nc(C(F)(F)F)cc2C(F)(F)F)cc1	–	780	2400	–	–	3.1	–	–	–
COc1ncccc1C(=O)Nc1ccc(-n2nc(C(F)(F)F)cc2C(F)(F)F)cc1	–	120	2900	–	–	24	–	–	–
COc1ccncc1C(=O)Nc1ccc(-n2nc(C(F)(F)F)cc2C(F)(F)F)cc1	–	230	4800	–	–	21	–	–	–
O=C(Nc1ccc(-n2nc(C(F)(F)F)cc2C(F)(F)F)cc1)c1nccs1	–	460	–	37	–	> 22	–	–	–
O=C(Nc1ccc(-n2nc(C(F)(F)F)cc2C(F)(F)F)cc1)c1cccnc1Cl	–	240	4500	–	–	19	–	–	–
O=C(Nc1ccc(-n2nc(C(F)(F)F)cc2C(F)(F)F)cc1)c1cnccc1C(F)(F)F	–	430	2000	–	–	5	–	–	–
Cc1nnsc1C(=O)Nc1ccc(-n2nc(C(F)(F)F)cc2C#N)cc1	–	220	–	45	–	> 45	–	–	–
Cc1nnsc1C(=O)Nc1ccc(-n2nc(C(F)(F)F)cc2C(F)(F)F)cc1	17	150	4700	–	100	31	–	2.4	1.1
O=C(Nc1ccc(-n2nc(C(F)(F)F)cc2C(F)(F)F)cc1)c1cccnc1O	–	3300	–	–	–	–	–	–	–
Cc1nnsc1C(=O)Nc1ccc(-n2ccc(C(F)(F)F)n2)cc1	–	–	–	–	–	–	40	–	–
Cc1nnsc1C(=O)Nc1ccc(-n2nc(C(F)(F)F)cc2C)cc1	18	220	–	46	24	> 45	–	–	–
Cc1ccc(C(=O)Nc2ccc(-n3nc(C(F)(F)F)cc3C(F)(F)F)cc2)cn1	94	220	–	27	46	> 45	–	–	–
Cc1nnsc1C(=O)Nc1ccc(-n2nc(C(F)(F)F)cc2Cl)cc1	15	82	2900	–	42	35	–	–	–
O=C(Nc1ccc(-n2nc(C(F)(F)F)cc2C(F)(F)F)cc1)c1ccccn1	–	–	–	–	–	–	14	–	–
Cc1nnsc1C(=O)Nc1ccc(-n2nc(C(F)(F)F)cc2Br)cc1	5.9	92	2600	–	8.3	28	–	–	–

Further lines, with some results ahead:

IC50 (Jurkat [1]) [nM]	IC50 [3] [nM]	IC50 [5] [nM]	Compound	inhibition (PC-12) [%]	inhibition in vivo at 30 mg/kg (Mus musculus [2]) [%]	Ratio IC50 (Jurkat [4])	inhibition (Jurkat [6]) [%]	ED50 (Rattus norvegicus) [mg/kg]	ED50 (Mus musculus [7]) [mg/kg]
34	110	–	O=C(Nc1ccc(-n2nc(C(F)(F)F)cc2C(F)(F)F)cc1)c1cncc(Cl)c1	31	42	> 91	–	–	–
–	210	3100	Cc1cncc(C(=O)Nc2ccc(-n3nc(C(F)(F)F)cc3C(F)(F)F)cc2)c1	–	–	15	–	–	–
–	290	6300	Cc1ccncc1C(=O)Nc1ccc(-n2nc(C(F)(F)F)cc2C(F)(F)F)cc1	–	–	20	–	–	–
–	400	3500	Cc1nnsc1C(=O)Nc1ccc(-n2nc(C(F)(F)F)c3c2CCC3)cc1	–	–	8.8	–	–	–
33	290	–	Cc1cc(C)c(C(=O)Nc2ccc(-n3nc(C(F)(F)F)cc3C(F)(F)F)cc2)cn1	41	64	> 34	–	1.3	–
–	960	10000	O=C(Nc1ccc(-n2nc(C(F)(F)F)cc2C(F)(F)F)cc1)c1cncs1	–	–	10	–	–	–
93	250	–	O=C(Nc1ccc(-n2nc(C(F)(F)F)cc2C(F)(F)F)cc1)c1cccnc1	30	62	> 40	–	–	–
–	1600	–	Cc1ccnc(C)c1C(=O)Nc1ccc(-n2nc(C(F)(F)F)cc2C(F)(F)F)cc1	–	–	–	–	–	–
160	270	–	Nc1cncc(C(=O)Nc2ccc(-n3nc(C(F)(F)F)cc3C(F)(F)F)cc2)c1	14	59	> 37	–	4.4	–
–	720	2500	Cc1ccc(-c2cc(C(F)(F)F)nn2-c2ccc(NC(=O)c3snnc3C)cc2)cc1	–	–	3.5	–	–	–
18	160	5100	O=C(Nc1ccc(-n2nc(C(F)(F)F)cc2C(F)(F)F)cc1)c1cnccc1Cl	–	-18	32	–	–	–
